In general, inhibition refers to the share of the control response that was lost under treatment. Usually pKa stands for the pH at which an ionisable group is half protonated.

From ChEMBL document CHEMBL1158426, “Semisynthesis and pharmacological activities of Tetrac analogs: angiogenesis modulators” (Bioorg Med Chem Lett, 2009) come the findings set out here.

For one series, the species on record is Gallus gallus. Kind of series: Antiangiogenic activity in chicken embryo chorioallantoic membrane model assessed as inhibition of FGF-induced angiogenesis at 1 uM treated 1 hr after FGF challenge measured after 48 hrs relative to control. It counts as functional, tissue-based. The essentials: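 Live chick chorioallantoic membrane was exposed to FGF with or without test agent, with PBS as a control. New vessel formation was scored as branch points and reported as mean ± SEM, n = 8. Percent inhibition was calculated against the FGF control.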

The species entered for another series is Mus musculus. As to the kind of experiment: Antiangiogenic activity in […] mouse assessed as inhibition of FGF-induced angiogenesis at 10 ug/Matrigel plug measured after 15 days of Matrigel injection using […] reagent staining by ELISA. It counts as functional. The conditions noted are these: in the assay text read “after 14 days” for “after 15 days”. The essentials: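 Mice housed 4 per cage at 20–24 °C, 60–70% humidity, 12 h light/dark, food and water ad libitum, with 5 days' acclimation. Matrigel thawed overnight at 4 °C, kept on ice, injected subcutaneously with FGF. Dissected plugs were stripped of peritoneum, homogenized in ddH₂O for 5–10 min, and spun at 4000 rpm for 10 min. Supernatant was mixed with Drabkin's reagent for 15–30 min at room temperature for hemoglobin measurement.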
In general terms: An ELISA detects its analyte on a solid surface through an enzyme-linked reagent.

Series [1] can be described thus: Dissociation constant, pKa of the compound. Type of series: physicochemical.

For `O=C(Cc1cc(I)c(Oc2cc(I)c(OCC3CO3)c(I)c2)c(I)c1)OCC1CO1` (configuration not stated), the inhibition in the series filed under Gallus gallus stood at 31%. Also, the “inhibition (INH)” value in the series listed under Mus musculus turned out to be 100%.
With `O=C(Cc1cc(I)c(Oc2cc(I)c(O)c(I)c2)c(I)c1)N1CCCCC1`, the inhibition in the series filed under Gallus gallus came out at 15%. Also, in the series filed under Mus musculus, the “inhibition (INH)” value came out at 104%.
As for `O=C(O)Cc1cc(I)c(Oc2cc(I)c(OCC3CO3)c(I)c2)c(I)c1` (configuration not stated), the inhibition in the series filed under Gallus gallus amounted to 62%. In the series filed under Mus musculus, the “inhibition (INH)” value came out at 100%.
Take `O=C(O)Cc1cc(I)c(Oc2cc(I)c(O)c(I)c2)c(I)c1` [TETRAC]: the inhibition in the series filed under Gallus gallus came to 85%. In addition, the “inhibition (INH)” value in the series filed under Mus musculus is recorded as 90%. Besides, the pKa in series [1] was found to be 4.3.
As to `CC(C)(C)OC(=O)Cc1cc(I)c(Oc2cc(I)c(O)c(I)c2)c(I)c1`, the inhibition in the series filed under Gallus gallus amounted to 88%. The “inhibition (INH)” value in the series filed under Mus musculus amounted to 95%.
As for `CC(C)[Si](OC(=O)Cc1cc(I)c(Oc2cc(I)c(O)c(I)c2)c(I)c1)(C(C)C)C(C)C`, in the series filed under Gallus gallus, the inhibition came out at 75%. Moreover, the “inhibition (INH)” value in the series filed under Mus musculus is 104%.
As to `O=C(Cc1cc(I)c(Oc2cc(I)c(OCC3CO3)c(I)c2)c(I)c1)N1CCCCC1` (configuration not stated), the inhibition in the series listed under Gallus gallus turned out to be 44%. The “inhibition (INH)” value in the series listed under Mus musculus is recorded as 80%.
As to `CC(C)[Si](OC(=O)Cc1cc(I)c(Oc2cc(I)c(OCC3CO3)c(I)c2)c(I)c1)(C(C)C)C(C)C` (configuration not stated), the inhibition in the series listed under Gallus gallus stood at 96%. Moreover, the “inhibition (INH)” value in the series listed under Mus musculus worked out at 100%.
